One may read the inhibition as the drop in the measured response relative to a control, in per cent.

Inhibition data for 29 molecules are collected here from ChEMBL document CHEMBL1811881, “Development of 3-substituted-androsterone derivatives as potent inhibitors of 17β-hydroxysteroid dehydrogenase type 3” (Bioorg Med Chem, 2011).

Common to all, as to assay type: cell-based
In assay [1] the target is T1, 17-beta-hydroxysteroid dehydrogenase type 3 (Homo sapiens) (UniProt P37058).
T1 sequence (whole entry): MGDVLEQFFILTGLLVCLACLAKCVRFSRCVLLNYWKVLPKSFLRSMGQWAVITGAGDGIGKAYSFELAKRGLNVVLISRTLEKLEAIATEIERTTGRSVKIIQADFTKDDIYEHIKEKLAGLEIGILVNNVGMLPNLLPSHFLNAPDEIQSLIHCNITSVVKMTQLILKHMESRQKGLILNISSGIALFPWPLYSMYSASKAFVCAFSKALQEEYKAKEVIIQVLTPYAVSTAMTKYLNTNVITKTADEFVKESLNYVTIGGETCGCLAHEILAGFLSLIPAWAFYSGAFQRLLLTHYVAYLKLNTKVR
Put plainly: Inhibition of 17Beta-HSD3 expressed in intact HEK293 cells assessed as transformation of [14C]-4-androstene-3,17-dione into [14C]-testosterone in presence of NADPH at 1 uM after 1 hr incubation. The method in brief:
(§1)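 HEK-293 cells were grown in MEM with 10% FBS at 37 °C under 5% CO2, seeded at 200,000 cells/well, and transfected with 2 µg/well of a 17β-HSD3 expression plasmid. Intact cells then got 50 nM [4-14C]-4-androstene-3,17-dione plus inhibitor in ethanol (0.5% v/v) for 1 h. Radiolabelled steroids were extracted from the medium and quantified. Triplicate; % transformation was used to derive IC50.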

In assay [2] the target is T1, 17-beta-hydroxysteroid dehydrogenase type 3 (Homo sapiens). Put plainly: Inhibition of 17Beta-HSD3 expressed in homogenized HEK293 cells assessed as transformation of [14C]-4-androstene-3,17-dione into [14C]-testosterone in presence of NADPH at 0.1 uM. The gist of the method: (§2)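 HEK-293 cells overexpressing 17β-HSD3 were briefly homogenized. The enzyme assay measured conversion of 50 nM [4-14C]-4-androstene-3,17-dione to [14C]-testosterone with NADPH in excess (5 mM). Inhibitor was dissolved in ethanol, and the ethanol-only control was used to derive % inhibition at each concentration. Error 10%.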

The target is the same in assay [3]. Description: Inhibition of 17Beta-HSD3 expressed in homogenized HEK293 cells assessed as transformation of [14C]-4-androstene-3,17-dione into [14C]-testosterone in presence of NADPH at 0.01 uM. The method in brief:
as §2

The target is the same in assay [4]. Put plainly: Inhibition of 17Beta-HSD3 expressed in homogenized HEK293 cells assessed as transformation of [14C]-4-androstene-3,17-dione into [14C]-testosterone in presence of NADPH at 1 uM. The gist of the method:
as §2

The target is the same in assay [5]. Description: Inhibition of 17Beta-HSD3 expressed in intact HEK293 cells assessed as transformation of [14C]-4-androstene-3,17-dione into [14C]-testosterone in presence of NADPH at 0.1 uM after 1 hr incubation. The gist of the method:
as §1

In the case of `C[C@]12CC[C@](O)(CN3CCN(Cc4cccc(Cl)c4)CC3)C[C@@H]1CC[C@@H]1[C@@H]2CC[C@]2(C)C(=O)CC[C@@H]12`, the inhibition in assay [1] was 75%; in assay [2], 85%; in assay [3], 26%.

As for `Cc1cccc(S(=O)(=O)CCN2C[C@]3(CC[C@@]4(C)[C@@H](CC[C@@H]5[C@@H]4CC[C@]4(C)C(=O)CC[C@@H]54)C3)OC2=O)c1`, the inhibition in assay [4] came to 93%; in assay [5], 5%; in assay [2], 52%; in assay [3], 0%.

Turning to `C[C@]12CC[C@@]3(C[C@@H]1CC[C@@H]1[C@@H]2CC[C@]2(C)C(=O)CC[C@@H]12)CN(CCBr)C(=O)O3`, the inhibition was 93% in assay [4], 31% in assay [5], 69% in assay [2] and 17% in assay [3].

Regarding `C[C@]12CC[C@](O)(CN3CCCCC3)C[C@@H]1CC[C@@H]1[C@@H]2CC[C@]2(C)C(=O)CC[C@@H]12`, the inhibition is 69% in assay [4], 23% in assay [1], 19% in assay [2] and 9% in assay [3].

`C[C@]12CC[C@](O)(CN3CCC(N4CCCCC4)CC3)C[C@@H]1CC[C@@H]1[C@@H]2CC[C@]2(C)C(=O)CC[C@@H]12`: the inhibition in assay [4] came out at 69%; in assay [1] it was 20%; in assay [2] it was 4%; in assay [3] it was 0%.

`CCCCN(CCCC)C[C@@]1(O)CC[C@@]2(C)[C@@H](CC[C@@H]3[C@@H]2CC[C@]2(C)C(=O)CC[C@@H]32)C1`: the inhibition came out at 85% in assay [4]; 90% in assay [1]; 53% in assay [5]; 70% in assay [2]; 13% in assay [3].

Turning to `C[C@@H]1CN(Cc2cccc(SC(F)(F)F)c2)[C@@H](C)CN1C[C@@]1(O)CC[C@@]2(C)[C@@H](CC[C@@H]3[C@@H]2CC[C@]2(C)C(=O)CC[C@@H]32)C1`, the inhibition in assay [1] amounted to 58%; in assay [2], 88%; in assay [3], 18%.

For `C[C@@H]1CN(Cc2cccc(Cl)c2)[C@@H](C)CN1C[C@@]1(O)CC[C@@]2(C)[C@@H](CC[C@@H]3[C@@H]2CC[C@]2(C)C(=O)CC[C@@H]32)C1`, the values for the inhibition in assay [1], in assay [2] and in assay [3] were 55%, 84% and 26%, respectively.

As for `C[C@]12CC[C@](O)(CN3CCN(Cc4cccnc4)CC3)C[C@@H]1CC[C@@H]1[C@@H]2CC[C@]2(C)C(=O)CC[C@@H]12`, the values for the inhibition in assay [1], in assay [2] and in assay [3] were 63%, 33% and 10%, respectively.

Consider `C[C@]12CC[C@](O)(CN3CCC(Cc4ccccc4)CC3)C[C@@H]1CC[C@@H]1[C@@H]2CC[C@]2(C)C(=O)CC[C@@H]12`, for which the inhibition in assay [4] is 90%; in assay [1] it was 52%; in assay [2], 82%; in assay [3], 40%.

For the molecule `CCN(CCN1C[C@]2(CC[C@@]3(C)[C@@H](CC[C@@H]4[C@@H]3CC[C@]3(C)C(=O)CC[C@@H]43)C2)OC1=O)Cc1ccccc1`, the inhibition in assay [4] is 93%; in assay [5] it was 40%; in assay [2], 71%; in assay [3], 14%.

On to `CCN(CC)C[C@@]1(O)CC[C@@]2(C)[C@@H](CC[C@@H]3[C@@H]2CC[C@]2(C)C(=O)CC[C@@H]32)C1`, for which the inhibition was 60% in assay [4], 14% in assay [1], 10% in assay [2] and 0% in assay [3].

Consider `C[C@@H]1CN(Cc2cccnc2)[C@@H](C)CN1C[C@@]1(O)CC[C@@]2(C)[C@@H](CC[C@@H]3[C@@H]2CC[C@]2(C)C(=O)CC[C@@H]32)C1`, for which the results for the inhibition in assay [1], in assay [2] and in assay [3] were 58%, 47% and 17%, respectively.

For the molecule `CCN(CCN1C[C@]2(CC[C@@]3(C)[C@@H](CC[C@@H]4[C@@H]3CC[C@]3(C)C(=O)CC[C@@H]43)C2)OC1=O)C1CCCCC1`, the inhibition is 72% in assay [4], 2% in assay [5], 21% in assay [2] and 2% in assay [3].

Turning to `C[C@]12CC[C@@]3(C[C@@H]1CC[C@@H]1[C@@H]2CC[C@]2(C)C(=O)CC[C@@H]12)CN(CCN1CCCCC1)C(=O)O3`, the inhibition in assay [4] is 21%; in assay [5], 10%; in assay [2], 0%; in assay [3], 0%.

In the case of `COc1ccc(CN2C[C@]3(CC[C@@]4(C)[C@@H](CC[C@@H]5[C@@H]4CC[C@]4(C)C(=O)CC[C@@H]54)C3)OC2=O)cc1`, the inhibition in assay [4] was found to be 93%; in assay [5], 43%; in assay [2], 84%; in assay [3], 5%.

On to `C[C@]12CC[C@](O)(CN3CCN(C(=O)C4CCCCC4)CC3)C[C@@H]1CC[C@@H]1[C@@H]2CC[C@]2(C)C(=O)CC[C@@H]12`, for which the figures for the inhibition in assay [1], in assay [2] and in assay [3] were 70%, 75% and 19%, respectively.

Take `C[C@]12CC[C@](O)(CN3CCN(S(=O)(=O)c4cccc(C(F)(F)F)c4)CC3)C[C@@H]1CC[C@@H]1[C@@H]2CC[C@]2(C)C(=O)CC[C@@H]12`: the inhibition in assay [1] was found to be 71%; in assay [2], 82%; in assay [3], 21%.

With `CCCN(CCN1C[C@]2(CC[C@@]3(C)[C@@H](CC[C@@H]4[C@@H]3CC[C@]3(C)C(=O)CC[C@@H]43)C2)OC1=O)C(=O)CC`, the inhibition in assay [4] was found to be 80%; in assay [5], 25%; in assay [2], 35%; in assay [3], 0%.

In the case of `C[C@]12CC[C@@]3(C[C@@H]1CC[C@@H]1[C@@H]2CC[C@]2(C)C(=O)CC[C@@H]12)CN(C1CCCCC1)C(=O)O3`, the inhibition was 78% in assay [4], 29% in assay [5], 75% in assay [2] and 13% in assay [3].

Consider `C[C@@H]1CN(Cc2cccc(C(F)(F)F)c2)[C@@H](C)CN1C[C@@]1(O)CC[C@@]2(C)[C@@H](CC[C@@H]3[C@@H]2CC[C@]2(C)C(=O)CC[C@@H]32)C1`, for which the results for the inhibition in assay [1], in assay [2] and in assay [3] were 78%, 89% and 31%, respectively.

Turning to `CN1CCN(C[C@@]2(O)CC[C@@]3(C)[C@@H](CC[C@@H]4[C@@H]3CC[C@]3(C)C(=O)CC[C@@H]43)C2)CC1`, the inhibition was determined as 40% in assay [4], 2% in assay [5], 0% in assay [2] and 0% in assay [3].

Regarding `CCCN(CCC)CCN1C[C@]2(CC[C@@]3(C)[C@@H](CC[C@@H]4[C@@H]3CC[C@]3(C)C(=O)CC[C@@H]43)C2)OC1=O`, the inhibition in assay [4] was 62%; in assay [5] it was 8%; in assay [2], 10%; in assay [3], 0%.

On to `Cc1ccc(CN2C[C@]3(CC[C@@]4(C)[C@@H](CC[C@@H]5[C@@H]4CC[C@]4(C)C(=O)CC[C@@H]54)C3)OC2=O)cc1`, for which the inhibition in assay [4] stood at 93%; in assay [5], 38%; in assay [2], 81%; in assay [3], 17%.

Consider `Cc1ccc(CN2C[C@]3(CC[C@@]4(C)[C@@H](CC[C@@H]5[C@@H]4CC[C@]4(C)C(=O)C(C)(C)C[C@@H]54)C3)OC2=O)cc1`, for which the inhibition came out at 74% in assay [4], 18% in assay [5], 22% in assay [2] and 2% in assay [3].

`Cc1cccc(OCCN2C[C@]3(CC[C@@]4(C)[C@@H](CC[C@@H]5[C@@H]4CC[C@]4(C)C(=O)CC[C@@H]54)C3)OC2=O)c1`: the inhibition in assay [4] amounted to 95%; in assay [5], 40%; in assay [2] it was 85%; in assay [3], 13%.

Take `C[C@]12CC[C@](O)(CN3CCN(Cc4cccc(SC(F)(F)F)c4)CC3)C[C@@H]1CC[C@@H]1[C@@H]2CC[C@]2(C)C(=O)CC[C@@H]12`: the inhibition in assay [1] came out at 62%; in assay [2], 91%; in assay [3], 3%.

As for `C[C@]12CC[C@](O)(CN3CCN(c4ccccc4)CC3)C[C@@H]1CC[C@@H]1[C@@H]2CC[C@]2(C)C(=O)CC[C@@H]12`, the inhibition is 89% in assay [4], 68% in assay [1], 78% in assay [2] and 13% in assay [3].

As to `C[C@]12CC[C@@]3(C[C@@H]1CC[C@@H]1[C@@H]2CC[C@]2(C)C(=O)CC[C@@H]12)CN(CCC(CN1CCOCC1)OC(=O)CCC1CCCC1)C(=O)O3` (stereo partly drawn), the inhibition in assay [4] amounted to 94%; in assay [5] it was 49%; in assay [2], 79%; in assay [3], 2%.
